From ChEMBL document CHEMBL3124751, “The versatile nature of the 6-aminoquinolone scaffold: identification of submicromolar hepatitis C virus NS5B inhibitors” (J Med Chem, 2014)

Tests used:
[1] = Cytostatic activity against human Huh5-2 cells assessed as cell viability after 72 hrs by MTS assay; format: cell-based; conditions: huh-5-2, 72 h
Method in brief: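 Huh 5-2 cells carry genotype 1b I389luc-ubineo/NS3-3'/5.1 replicon, maintained with 2% Geneticin. Seeded at 6 500 cells/well in Geneticin-free assay medium, overnight. Four-step 1:5 dilution screen or eight-step 1:2 series, 72 h at 37 °C. 5% MTS for 1.5 h, absorbance at 498 nm as % of untreated. CC50 from dose-response, mean of ≥3 independent experiments.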

[2] = Inhibition of Hepatitis C virus genotype 1b HC-J4 recombinant N-terminal histidine tagged truncated NS5B polymerase lacking C-terminal 21 amino acids assessed as standard-primer dependent elongation reaction using poly rA/U12 as template after 1 hr by liquid scintillation counting analysis; design: species or system Hepatitis C virus isolate HC-J4
Method in brief: (§1)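 Construct is His-tagged HC-J4 NS5B CΔ21, Ni-NTA purified. Poly rA/U12 primer-dependent elongation run 1 h at 30 °C, then stopped with chilled 5% TCA/0.5 mM pyrophosphate. Products collected on GF-B filters and counted by scintillation. Activity expressed relative to DMSO control. Screen at 25 μM. IC50 from 8–12 concentrations in duplicate, two independent experiments, by nonlinear regression.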

[3] = Selectivity index, ratio of CC50 for human Huh5-2 cells to EC50 for Hepatitis C virus genotype 1b I389luc-ubi-neo/NS3-3'/5.1 replicon in Huh 5-2 cells; format: toxicity, cell-based; conditions: read-out: Ratio CC50/EC50
Method in brief: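 Huh 5-2 replicon cells seeded at 6,500/well, overnight at 37 °C; compound dilution series (four-step 1:5 screen, eight-step 1:2 dose-response), 72 h. Antiviral: luciferase luminescence versus untreated controls. Parallel anti-metabolic: 5% MTS 1.5 h, absorbance 498 nm. EC50, CC50 from dose-response curves, means of at least three independent experiments; SI = CC50/EC50.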

[4] = Binding affinity to Hepatitis C virus isolate Con1 C-terminal hexahistidine fusion-tagged NS5B polymerase ectodomain by surface plasmon resonance assay
Method in brief: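 Con1 NS5B ectodomain (C-terminal His6) amine-coupled to CM5 chip at 4–5 kRU from 10 mM MES pH 6.0. Running buffer TBS-P (20 mM Tris pH 7.4, 130 mM NaCl, 0.05% Tween20, 5% DMSO). Compound injected 60 s at 30 μL/min, two-fold series 6–200 μM. Reference/blank subtraction, solvent correction; KD from global 1:1 Langmuir fit.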

Hepatitis C virus [5] = test: Antiviral activity against Hepatitis C virus genotype 1b I389luc-ubi-neo/NS3-3'/5.1 replicon in Huh 5-2 cells assessed as inhibition of replicon replication after 72 hrs by replicon system assay; format: functional, organism-based, Hepacivirus hominis; conditions: Huh-5-2, 72 h
Method in brief: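 Huh 5-2 replicon cells seeded at 6 500 cells/well one day before compound in DMEM with 10% FCS, 1% non-essential amino acids, 1% penicillin/streptomycin, no Geneticin. Four-step 1-to-5 or eight-step 1-to-2 dilutions, 72 h at 37 °C, 5% CO₂. Luciferase luminescence read after lysis, as % of untreated controls. EC50/EC90 from dose-response curves, means of at least three independent experiments.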

[6] = tested on: Hepatitis C virus isolate HC-J4; test: Inhibition of Hepatitis C virus genotype 1b HC-J4 recombinant N-terminal histidine tagged truncated NS5B polymerase lacking C-terminal 21 amino acids assessed as standard-primer dependent elongation reaction using poly rA/U12 as template at 25 uM after 1 hr by liquid scintillation counting analysis; method in brief: as §1
[7] = Binding affinity to Hepatitis C virus truncated NS5B polymerase lacking C-terminal 21 amino acids after 5 mins by fluorescence quenching assay; design: species or system Hepacivirus hominis
Method in brief: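 NS5B CΔ21 at 1 μM final in 50 mM Tris-HCl pH 7.8, 50 mM NaCl, 10% glycerol, 10% DMSO, 0.5 mM MnCl2. Serially diluted compound or DMSO, 5 min at room temperature. Intrinsic fluorescence excitation 280 nm, emission 330 nm; buffer-plus-compound background subtracted. KD fitted to ΔF/ΔFmax = [compound]total/(KD + [compound]total).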

Hepatitis C virus [8] = test: Antiviral activity against Hepatitis C virus genotype 1b I389luc-ubi-neo/NS3-3'/5.1 replicon in Huh 9-13 cells assessed as reduction in replicon RNA level after 72 hrs by RT-PCR analysis; format: functional, organism-based, Hepacivirus hominis
[9] = Cytostatic activity against human Huh-9-13 cells assessed as cell viability after 72 hrs by MTS assay; format: cell-based
Method in brief: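 Huh 9–13 subgenomic replicon cells seeded at 6 500 cells/well in DMEM with 10% FCS, 1% non-essential amino acids, 1% penicillin/streptomycin, then incubated overnight. Compound dilution series given, 72 h at 37 °C, 5% CO₂. Medium replaced with 5% MTS in phenol red-free medium for 1.5 h. Absorbance read at 498 nm as % of untreated. CC50 taken from dose-response, mean of ≥3 independent experiments.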

[10] = Cytotoxicity against human Huh-9-13 cells assessed as alteration in cell morphology by microscopic analysis; format: cell-based
[11] = Selectivity index, ratio of CC50 for human Huh-9-13 cells to EC50 for Hepatitis C virus genotype 1b I389luc-ubi-neo/NS3-3'/5.1 replicon in Huh-9-13 cells; format: toxicity, cell-based; conditions: read-out: Ratio CC50/EC50
Method in brief: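 Huh 9-13 replicon cells, setup and 72 h compound exposure as for Huh 5-2; CC50 by MTS in parallel. Antiviral readout: replicon RNA by one-step RT-qPCR of cell-to-cDNA lysates (300 nM each primer, 60 nM probe; 40 cycles), expressed as percentage of untreated controls to give EC50; SI = CC50/EC50.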

## CN1CCN(c2cc3c(cc2N)c(=O)c(C(=O)OCc2ccc(Cl)cc2)cn3Cc2ccc(Cl)cc2)CC1
[1]
  CC50: 2.8 µM
[2]
  IC50: 40 nM
[3]
  selectivity ratio: 1.2
[4]
  Kd: 14 µM
Hepatitis C virus [5]
  EC50: 2.7 µM
[6]
  inhibition: > 50%
[7]
  Kd: 1200 nM

## Cc1ccccc1COC(=O)c1cn(Cc2ccc(C(F)(F)F)cc2F)c2cc(Cl)c(N)cc2c1=O
[1]
  CC50: 10.5 µM
[2]
  IC50: 1410 nM
[3]
  selectivity ratio: 6.8
Hepatitis C virus [5]
  EC50: 1.5 µM
[6]
  inhibition: > 50%

## Nc1cc2c(=O)c(C(=O)OCc3ccc(Cl)cc3)cn(Cc3ccc(Cl)cc3)c2cc1N1CCN(c2ccccn2)CC1
Hepatitis C virus [8]
  EC50: 3.03 µM
[1]
  CC50: > 244 µM
[2]
  IC50: 69 nM
[9]
  CC50: > 163 µM
[3]
  selectivity ratio: > 111
Hepatitis C virus [5]
  EC50: 2.2 µM
  EC90: 13.5 µM
[10]
  Activity: Toxic
[11]
  selectivity ratio: > 54
[6]
  inhibition: > 50%

## Nc1cc2c(=O)c(C(=O)O)cn(Cc3ccc(Cl)cc3)c2cc1N1CCN(c2ccccn2)CC1
[1]
  CC50: > 204 µM
[2]
  IC50: 23700 nM
Hepatitis C virus [5]
  EC50: 7.3 µM

## Nc1cc2c(=O)c(C(=O)OCc3ccc(Cl)cc3)cn(Cc3ccc(Cl)cc3)c2cc1N1CCN(c2nc3ccccc3s2)CC1
[1]
  CC50: > 169 µM
[2]
  IC50: 138 nM
Hepatitis C virus [5]
  EC50: 8.6 µM
[6]
  inhibition: > 50%

## Nc1cc2c(=O)c(C(=O)OCc3ccc(Cl)cc3)cn(Cc3ccc(Cl)cc3)c2cc1N1CCN(c2cccc(C(F)(F)F)c2)CC1
[1]
  CC50: > 147 µM
[2]
  IC50: 6130 nM
Hepatitis C virus [5]
  EC50: 23.8 µM
  EC90: 94.6 µM
[6]
  inhibition: > 50%

## COc1cc2c(=O)c(C(=O)OCc3ccc(C)cc3)cn(Cc3ccc(C(F)(F)F)cc3F)c2cc1OC
[1]
  CC50: 42.3 µM
[2]
  IC50: 211 nM
[3]
  selectivity ratio: 21
Hepatitis C virus [5]
  EC50: 2.02 µM
  EC90: 4.7 µM

## CCOC(=O)c1cn(Cc2ccc(Cl)cc2)c2cc(N3CCN(c4ccccn4)CC3)c(N)cc2c1=O
[1]
  CC50: > 193 µM
[2]
  IC50: 3060 nM
[3]
  selectivity ratio: > 6.2
Hepatitis C virus [5]
  EC50: 31.3 µM

## Cc1ccc(COC(=O)c2cn(Cc3ccc(C(F)(F)F)cc3F)c3cc(Cl)c(N)cc3c2=O)cc1
[1]
  CC50: > 192 µM
[2]
  IC50: 154 nM
Hepatitis C virus [5]
  EC50: 72.3 µM
  EC90: > 192 µM
[6]
  inhibition: > 50%

## Nc1cc2c(=O)c(C(=O)OCc3ccc(Cl)cc3)cn(Cc3ccc(Cl)cc3)c2cc1Cl
[1]
  CC50: > 200 µM
Hepatitis C virus [5]
  EC50: > 200 µM
  EC90: > 200 µM

## Nc1cc2c(=O)c(C(=O)OCc3ccc(Cl)cc3)cn(Cc3ccc(Cl)cc3)c2cc1N1CCNCC1
[1]
  CC50: 3.7 µM
[2]
  IC50: 67 nM
[3]
  selectivity ratio: 2.3
Hepatitis C virus [5]
  EC50: 1.7 µM
[6]
  inhibition: > 50%
